Assay results: PubChem BioAssay AID624038 (The Scripps Research Institute Molecular Screening Center, 2012)
In all, about 360,000 compounds went through this assay and about 1,100 (0.31%) were called active. The sample as a whole holds a higher share of actives than the screen did. Unmarked numbers belong to inactive results.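 How the source made its calls: active means activation above the run cutoff, the mean activation of all test compounds plus 3 SD (cut at about 18% in these data); inactive means the rest.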

target: Muscarinic acetylcholine receptor M5 (Homo sapiens) (UniProt P08912); assay: human M5 muscarinic receptor positive allosteric modulators, primary screen, CHO-K1 cells, Fluo-8 calcium fluorescence (AID 624038); conditions: CHO-K1 hM5, Fluo-8 calcium, ACh EC20 PAM; at 3 µM; hits give high values; 0% = ACh EC20, 100% = ACh EC100
Sequence (P08912 whole entry, looked up): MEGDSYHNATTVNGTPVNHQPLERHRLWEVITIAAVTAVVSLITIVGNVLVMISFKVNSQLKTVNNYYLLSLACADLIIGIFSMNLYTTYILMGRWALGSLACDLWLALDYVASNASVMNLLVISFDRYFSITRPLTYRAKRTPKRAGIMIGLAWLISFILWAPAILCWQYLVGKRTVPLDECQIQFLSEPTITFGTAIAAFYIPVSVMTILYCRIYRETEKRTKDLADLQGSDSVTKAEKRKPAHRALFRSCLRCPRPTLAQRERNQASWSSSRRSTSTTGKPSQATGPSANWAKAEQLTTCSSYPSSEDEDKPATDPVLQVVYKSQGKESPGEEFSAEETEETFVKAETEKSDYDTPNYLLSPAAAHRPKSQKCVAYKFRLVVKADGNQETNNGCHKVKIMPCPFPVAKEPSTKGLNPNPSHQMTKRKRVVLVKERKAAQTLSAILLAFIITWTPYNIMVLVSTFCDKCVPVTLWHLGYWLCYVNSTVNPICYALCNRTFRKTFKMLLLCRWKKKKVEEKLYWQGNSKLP
Summary of the method: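 System: CHO-K1 hM5 cells. Reagent: acetylcholine, EC20 level. Compound dosing: single dose, 3 µM nominal final test concentration. Timing: Post-acetylcholine fluorescence recording 140 s. Detection: Fluo-8 calcium fluorescence. Read-out: % activation, ACh-normalized. Benchmarks: ACh EC20 and EC100 wells. Repeats: singlicate, one well per test compound.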

| SMILES | activation |
| --- | --- |
| O=C(NNC(=O)C1CCN(c2ncccn2)CC1)c1ccccc1 | 26.2% (active) |
| COc1cc(C(=O)NC2CCN(C)CC2)ccc1Nc1ncc2c(n1)N(C1CCC(O)CC1)CCC(=O)N2C (centres undefined) | -2.26% |
| C/C(=N\NC(=S)NC(C)C)c1ccc(C(C)(C)C)cc1 | 8.71% |
| Cc1cccn2c(=O)c3cc(C#N)c(=O)n(CCCN4CCOCC4)c3nc12 | -0.36% |
| O=C(NC1=NCCS1)c1ccc(Cl)s1 | 2.85% |
| CCOc1ccc(OCc2cccc(C(=O)N(CC)CC)c2)cc1 | -1.6% |
| CN1C2CCC1CC(NC(=O)c1ccc([N+](=O)[O-])cc1)C2 (centres undefined) | 0.81% |
| CCC(C)(C)n1nnnc1C(c1ccc(OC)c(OC)c1)N1CCN(C(=O)c2ccco2)CC1 (centres undefined) | 4.04% |
| Cc1cc(N/N=C\c2ccc(Br)cc2)nc(-n2nc(C)cc2C)n1 | 20.4% (active) |
| Brc1cccc(-c2nnc3n2CCC3)c1 | -2.96% |
| O=C(COC(=O)c1ccco1)Nc1ccc(Cl)cn1 | 4.61% |
| O=C(COC(=O)/C=C/c1nc2ccccc2s1)Nc1ccccc1Oc1ccccc1 | 1.93% |
| COc1ccc(OCc2cccc(C(=O)N3CCCC3)c2)cc1 | 19.1% (active) |
| CCOC(=O)C1CCN(Cc2ccc(-c3ccccc3)cc2)CC1 | -6.76% |
| Cc1ccc(C(=O)NC2CCN(C(=O)Nc3ccccc3Cl)CC2)cc1 | -7.16% |
| Cc1nn(Cc2ccc(Cl)c(Cl)c2)c(C)c1NC(=O)c1cc(C2CC2)on1 | -11.4% |
| O=C(NC(=S)N1CCCCC1c1cccnc1)c1ccccc1 (centres undefined) | 5.16% |
| O=C(CNc1cccc(S(=O)(=O)N2CCCCC2)c1)Nc1ccccc1F | 2.99% |
| O=C(/C=C/c1c(Cl)cccc1Cl)NCc1ccccc1 | 0.05% |
| CCCNC(=O)C1(C)CCN(Cc2ccc(Cl)c(Cl)c2)C1 (centres undefined) | 0.24% |
| CC(C)C(=O)Nc1ccc2c(c1)oc1ccccc12 | -7.04% |
| CC(=O)Nc1ccc(N2C(=O)CCC2=O)cc1C | 30.9% (active) |
| CCCn1c(O)c(CN2CCCC(C)C2)c(C)c(C#N)c1=O (centres undefined) | -2.92% |
| COc1ccc(S(=O)(=O)N2CCN(CC(=O)N3CCNC3=O)CC2)cc1OC | 2.2% |
